# Hits are enriched below; roughly 1.8% of the tested compounds scored in any of these assays.
# LEDGF integ inh: blocks HIV-1 LEDGF/p75-dependent DNA integration | AID 743269 | 0.64% of 370,000 active | inhibition, % at 3.7 µM | TR-FRET IN-LEDGF/p75 DNA integration, Eu/Cy5;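 active means inhibition above the screen-wide mean plus 3 SD, cut at about 13% in these data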;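 further: signal is the Cy5 over europium emission ratio at 671 and 618 nm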
# UHRF1 MBD2 ctr: human UHRF1 methylated DNA binding inhibitors. Q96T88. UHRF1 binding to methylated oligo, TR-FRET. inhibition, % at 4.4 µM. 0.75% of 370,000 active. AID 687016;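 further: UHRF1 SRA domain binding a hemimethylated CpG hairpin DNA probe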
# Target sequence (Q96T88 whole entry, looked up, the tested form may be a part): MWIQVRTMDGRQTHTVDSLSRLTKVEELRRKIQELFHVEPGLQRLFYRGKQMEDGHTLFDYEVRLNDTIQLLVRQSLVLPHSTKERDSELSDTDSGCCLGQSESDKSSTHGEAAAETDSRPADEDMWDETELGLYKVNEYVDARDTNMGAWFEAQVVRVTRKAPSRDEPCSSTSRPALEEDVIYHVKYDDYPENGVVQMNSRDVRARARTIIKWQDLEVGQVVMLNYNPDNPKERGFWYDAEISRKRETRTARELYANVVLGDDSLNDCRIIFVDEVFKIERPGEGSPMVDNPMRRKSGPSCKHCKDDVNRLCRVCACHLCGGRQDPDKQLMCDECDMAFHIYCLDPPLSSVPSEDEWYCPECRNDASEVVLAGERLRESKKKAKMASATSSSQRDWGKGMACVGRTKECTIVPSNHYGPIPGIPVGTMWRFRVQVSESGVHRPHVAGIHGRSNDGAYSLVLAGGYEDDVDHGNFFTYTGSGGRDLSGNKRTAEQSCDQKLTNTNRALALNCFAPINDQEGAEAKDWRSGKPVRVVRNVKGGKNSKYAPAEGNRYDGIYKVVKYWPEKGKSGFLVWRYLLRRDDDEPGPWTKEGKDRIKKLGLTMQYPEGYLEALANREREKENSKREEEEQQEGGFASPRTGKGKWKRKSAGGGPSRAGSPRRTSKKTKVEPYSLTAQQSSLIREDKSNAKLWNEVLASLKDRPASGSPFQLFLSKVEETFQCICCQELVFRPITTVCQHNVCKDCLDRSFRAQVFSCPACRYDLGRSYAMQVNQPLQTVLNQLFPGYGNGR
# MBD2 DNA inh: blocks human MBD2 binding to methylated DNA; Q9UBB5; TR-FRET, MBD2 binding to methylated oligonucleotide; 0.31% of 370,000 active; inhibition, % at 4.4 µM; in the data active means inhibition above about 13%
# TDP2 absorb: blocks human TDP2 phosphodiesterase activity | recombinant TDP2, T5PNP hydrolysis, p-nitrophenol absorbance 415 nm | inhibition, % at 12.8 µM | 0.34% of 370,000 active | AID 720702;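 active means inhibition above the mean of all tested compounds plus 3 SD, set per campaign, cut at about 25% in these data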
#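 Assay system: Recombinant human TDP2 | Quantity: 120 nM TDP2 per well | Incubation: 2 h at 37 °C | Signal: Epi absorbance | Evaluation: Percent inhibition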
# Casp6 inh: inhibitors of human caspase-6; purified caspase-6, Z-VEID-R110 cleavage fluorescence; P55212; inhibition, % at 12.5 µM; 0.53% of 350,000 active; AID 686996;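 active means mean inhibition across replicates at least about 35%, with every replicate also reaching that limit, limit read from the data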
# NSD2 inh: inhibitors of human histone methyltransferase NSD2 | NSD2 peptide methylation, AlphaScreen, 120 min | inhibition, % at 12.5 µM | 0.54% of 310,000 active; in the data active means inhibition above about 50%
# UHRF1 ctr MBD2: counter-screen for MBD2 inhibitors: human UHRF1 methylated DNA binding inhibitors; shares compounds with MBD2 DNA inh; UHRF1 binding to methylated oligonucleotide, TR-FRET; inhibition, % at 4.4 µM; 25% of 1,000 active; AID 720530;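 further: UHRF1 SRA domain binding a labeled hemimethylated CpG hairpin DNA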
# MBD2 DBD conf: MBD2-DBD methyl-DNA binding inhibition, TR-FRET confirmation; AID 720531; 26% of 1,000 active; inhibition, % at 4.4 µM; shares compounds with MBD2 DNA inh; TR-FRET MBD2-DBD binding to methylated oligonucleotide; in the data active means inhibition above about 14%
# TDP2 confirm: confirmation of human TDP2 inhibitors. 22% of 1,100 active. recombinant human TDP2, absorbance read-out. inhibition, % at 12.8 µM. shares compounds with TDP2 absorb; in the data active means inhibition above about 25%
# IN multimer act: HIV-1 integrase multimerization activation, counter-screen; shares compounds with LEDGF integ inh; TR-FRET HIV-1 integrase multimerization, biochemical; activation, % at 7.7 µM; 17% of 2,000 active; AID 1053131; in the data active means activation above about 8.9%
# TR-FRET interf: optically interferes with TR-FRET readout in LEDGF counter-screen; 2,000 tested, under 10 active; TR-FRET optical interference counterscreen, HIV-1 IN multimerization; AID 1053135; shares compounds with LEDGF integ inh; inhibition, % at 7.7 µM;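 active means inhibition above the mean over all tested compounds plus 3 SD, which no compound reached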
# IN-LEDGF confirm: confirmation of HIV-1 LEDGF/p75-dependent integration inhibitors | shares compounds with LEDGF integ inh | TR-FRET LEDGF/p75-dependent HIV-1 integration, biochemical | inhibition, % at 3.7 µM | 36% of 2,000 active | AID 1053136; in the data active means inhibition above about 14%
# Numbers stand for hits; - = inactive; . = no result shown. Unless noted, no stated cut-off is given here; in the data, active means inhibition above about 21%; inactive means the rest.
SMILES,LEDGF integ inh,UHRF1 MBD2 ctr,MBD2 DNA inh,TDP2 absorb,Casp6 inh,NSD2 inh,UHRF1 ctr MBD2,MBD2 DBD conf,IN multimer act,TR-FRET interf,IN-LEDGF confirm,others
CC(C)CC#Cc1ccc2c(c1)O[C@H](CN(C)Cc1ccccc1F)[C@H](C)CN([C@@H](C)CO)S2(=O)=O,.,.,.,.,-,.,.,.,.,.,.,
O=C(NN1C(=O)/C(=C/C=C/c2ccco2)SC1=S)c1ccncc1,82.9,96.7,73.6,-,76.1,.,89.7,63.0,46.5,-,82.6,
O=C(Nc1sc2c(c1C(=O)O)CCCC2)C(=O)N1CCOCC1,-,-,-,-,-,-,.,.,.,.,.,
O=C(Cc1nnc(NC(=O)c2ccccc2)s1)N/N=C/c1ccco1,35.9,27.3,19.0,-,-,-,-,-,-,-,-,
O=C1/C(=C/C=C/c2ccco2)SC(=S)N1c1ccc(O)cc1,75.8,86.6,41.5,26.0,76.3,-,-,-,18.8,-,73.3,TDP2 confirm=-
CO[C@H]1CN(C)C(=O)c2ccc(NC(C)=O)cc2OC[C@@H](C)N(CC2CCCCC2)C[C@@H]1C,.,.,.,.,-,.,.,.,.,.,.,
O=Cc1ccc2oc3nc4n(c(=O)c3c(=O)c2c1)CCCS4,19.6,-,17.7,-,.,-,37.7,35.9,17.4,-,32.2,
COc1ccc(NC(=O)C2CCN(c3ncnc4c3nc3n4CCCCC3)CC2)c(OC)c1,-,-,-,-,-,-,.,.,.,.,.,
CN1C2=N[C@@H](c3cccc(C(F)(F)F)c3)CC(=O)N2/C(=C\c2ccccc2)[C@H]1c1ccccc1,16.3,50.8,30.7,-,.,.,28.9,23.1,19.7,-,-,
COC(=O)c1cn(CCNC(=O)[C@H](Cc2ccccc2)NS(=O)(=O)c2ccc(C)cc2)nn1,.,.,.,.,-,.,.,.,.,.,.,
C=C(C)C(=O)Oc1ccc(N=Nc2ccc(C)cc2)ccc1=O,17.7,61.6,37.6,-,79.6,-,66.5,43.3,31.1,-,26.1,
Cc1nc2ccccc2c(=O)n1/N=C/c1ccc(O)c(O)c1O,60.6,37.2,26.8,-,-,.,-,-,18.5,-,80.4,
CCCCn1c(NC(=O)c2ccco2)c(S(=O)(=O)c2ccc(C)cc2)c2nc3ccccc3nc21,-,-,-,-,-,.,.,.,.,.,.,
Cc1ccc(S(=O)(=O)Oc2ccccc2[N+](=O)[O-])cc1,35.1,-,14.3,-,-,-,-,-,-,-,-,
CC(C)C#Cc1ccc2c(c1)O[C@@H](CN(C)Cc1cncnc1)[C@@H](C)CN([C@H](C)CO)S2(=O)=O,.,.,.,.,-,.,.,.,.,.,.,
O=C(COC(=O)/C=C/c1ccco1)Nc1ncc(C(F)(F)F)cc1Cl,31.3,55.0,14.2,-,53.1,-,27.5,-,-,-,14.3,
Cc1ccc(C)n1C(CC(=O)O)c1ccc(C#N)cc1 (stereo not drawn),47.5,94.6,27.1,-,-,-,-,-,-,-,-,
COc1cccc(S(=O)(=O)Nc2ccc3c(c2)[C@H]2C[C@H](CC(=O)NCc4ccccc4F)O[C@@H](CO)[C@H]2O3)c1,.,.,.,.,-,.,.,.,.,.,.,
O=C(N/N=C/c1cccc(F)c1)c1cc(-c2ccco2)nc2ccccc12,19.9,30.3,23.5,-,.,-,41.8,36.1,21.2,-,49.1,
CCCCOc1ncnc2c1[nH]c1ccc(OCC)cc12,-,-,-,-,.,-,.,.,.,.,.,
CC1C=NC(S(=O)(=O)N2CC[C@@H]3[C@H]2c2cc(-c4ccccc4)ccc2N(C)[C@H]3CO)=N1 (stereo partly drawn),.,.,.,.,-,.,.,.,.,.,.,
C[C@@H]1CN([C@@H](C)CO)C(=O)c2cccc(NS(C)(=O)=O)c2O[C@H]1CN(C)Cc1ccncc1,.,.,.,.,-,.,.,.,.,.,.,
CO[C@H]1CN(C)C(=O)c2ccc(NC(=O)c3ccc4c(c3)OCO4)cc2OC[C@H](C)N(CC2CC2)C[C@H]1C,.,.,.,.,-,.,.,.,.,.,.,
O=C(C[C@H]1C=C[C@H](NC(=O)c2ccncc2)[C@H](CO)O1)Nc1ccc(-c2ccccc2)cc1,.,.,.,.,-,.,.,.,.,.,.,
Nc1ccc2c(c1)C(=O)c1ccccc1-2,-,-,-,-,-,.,.,.,.,.,.,
SMILES,LEDGF integ inh,UHRF1 MBD2 ctr,MBD2 DNA inh,TDP2 absorb,Casp6 inh,NSD2 inh,UHRF1 ctr MBD2,MBD2 DBD conf,IN multimer act,TR-FRET interf,IN-LEDGF confirm,others
C[C@H]1CCCCO[C@@H](CN(C)S(=O)(=O)c2cccs2)[C@@H](C)CN([C@@H](C)CO)C(=O)c2cc(NS(=O)(=O)c3cn(C)cn3)ccc2O1,.,.,.,.,-,.,.,.,.,.,.,
O=S(=O)(c1ccc2nc(-c3ccco3)c(-c3ccco3)nc2c1)N1CCOCC1,66.8,29.6,14.4,-,.,-,-,-,-,-,45.4,
O=C(O)CCC(=O)Nc1sc2c(c1C(=O)Nc1cccc3ccccc13)CCCCC2,-,-,-,-,.,-,.,.,.,.,.,
COc1ccccc1/C=C1/C(=O)N(c2ccccc2)N=C1C,52.0,-,18.3,80.2,-,-,-,-,-,-,-,TDP2 confirm=-
Cc1ccc2oc(-c3ccccc3C(=O)O)cc(=O)c2c1,-,-,-,-,.,-,.,.,.,.,.,
O=C(CCS(=O)(=O)c1ccc(Br)cc1)N1CCN(c2ccc(F)cc2)CC1,19.3,72.8,25.7,-,.,-,-,-,-,-,-,
Cc1[nH]n(-c2ccccc2)c(=O)c1C(c1cccc([N+](=O)[O-])c1O)c1c(C)[nH]n(-c2ccccc2)c1=O,25.5,24.2,21.0,83.9,-,-,-,-,-,-,-,TDP2 confirm=-
CCOc1ccc(NC(=O)Cn2cc(C(C)=O)c3ccccc32)cc1,-,-,-,-,.,-,.,.,.,.,.,
CN1c2ccc(-c3ccc(F)cc3)cc2[C@H]2[C@H](CCN2C(=O)c2ccc(F)cc2)[C@@H]1CO,.,.,.,.,-,.,.,.,.,.,.,
Cc1cc2nc3c(=O)[nH]c(=S)[nH]c3nc2cc1NC(=O)C(F)(F)F,74.1,27.5,33.0,-,-,.,-,-,11.8,-,-,
COC(=O)C[C@@H]1C[C@H]2c3cc(NC(=O)Nc4ccccc4)ccc3O[C@H]2[C@@H](CO)O1,.,.,.,.,-,.,.,.,.,.,.,
O=C(NC1CCCC1)N1CCCCN2[C@H](C1)[C@H](c1ccc(/C=C/c3ccccc3)cc1)[C@@H]2CO,.,.,.,.,-,.,.,.,.,.,.,
Oc1ccc(/C=N/NC(=S)Nc2cccnc2)c(O)c1O,83.6,63.5,30.3,34.9,49.4,.,-,-,30.2,-,84.3,TDP2 confirm=-
